Bioassay records from PubChem BioAssay.
Not all results are given here.
Apaf1 activ = activators of human Apaf-1 apoptosome, primary screen, biochemical, DEVD-Rh110 fluorescence, uHTS | Apoptotic protease-activating factor 1 (Homo sapiens), O14727 | Apaf-1 apoptosome caspase-3 activation; active compounds read low | activity change, negative = activation, % at 20 µM | 0.31% of 330,000 active | AID 489031, 2010;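 active = activity change at or below -40% at 20 µM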
Target sequence (O14727 whole entry, looked up): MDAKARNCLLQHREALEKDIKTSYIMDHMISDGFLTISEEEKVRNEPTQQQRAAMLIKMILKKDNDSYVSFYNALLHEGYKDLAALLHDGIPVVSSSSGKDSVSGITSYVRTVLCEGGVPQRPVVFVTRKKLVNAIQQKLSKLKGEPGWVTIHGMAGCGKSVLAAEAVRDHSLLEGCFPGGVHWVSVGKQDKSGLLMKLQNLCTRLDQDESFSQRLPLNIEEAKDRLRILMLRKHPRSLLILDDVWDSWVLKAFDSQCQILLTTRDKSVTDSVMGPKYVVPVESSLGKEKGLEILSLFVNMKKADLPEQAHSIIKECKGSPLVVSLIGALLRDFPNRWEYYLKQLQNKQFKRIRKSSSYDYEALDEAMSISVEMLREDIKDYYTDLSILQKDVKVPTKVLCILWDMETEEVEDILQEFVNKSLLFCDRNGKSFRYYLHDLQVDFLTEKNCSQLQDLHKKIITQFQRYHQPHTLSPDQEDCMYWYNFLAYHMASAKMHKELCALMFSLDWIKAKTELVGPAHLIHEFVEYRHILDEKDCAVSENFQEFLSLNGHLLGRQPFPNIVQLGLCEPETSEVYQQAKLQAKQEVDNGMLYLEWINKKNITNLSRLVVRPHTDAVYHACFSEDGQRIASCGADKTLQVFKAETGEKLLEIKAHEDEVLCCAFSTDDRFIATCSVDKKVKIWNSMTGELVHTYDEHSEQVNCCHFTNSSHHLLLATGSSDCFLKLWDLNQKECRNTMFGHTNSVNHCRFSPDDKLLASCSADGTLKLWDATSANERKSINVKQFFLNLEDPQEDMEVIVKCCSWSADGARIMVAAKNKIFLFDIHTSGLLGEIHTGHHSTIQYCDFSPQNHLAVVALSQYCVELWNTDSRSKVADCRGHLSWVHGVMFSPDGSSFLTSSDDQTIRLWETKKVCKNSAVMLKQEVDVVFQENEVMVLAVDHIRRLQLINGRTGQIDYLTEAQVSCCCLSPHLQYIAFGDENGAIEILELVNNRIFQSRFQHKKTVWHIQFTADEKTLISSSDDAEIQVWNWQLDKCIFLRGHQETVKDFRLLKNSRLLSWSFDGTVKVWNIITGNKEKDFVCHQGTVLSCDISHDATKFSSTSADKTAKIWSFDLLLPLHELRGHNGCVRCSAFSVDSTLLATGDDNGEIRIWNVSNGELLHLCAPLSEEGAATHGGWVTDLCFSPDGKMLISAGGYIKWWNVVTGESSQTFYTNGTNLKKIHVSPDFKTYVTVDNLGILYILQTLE
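Material: biochemical Apaf-1 apoptosome reconstitution; Medium: 20 mM HEPES buffer, pH 7.5, containing CHAPS and BSA; Reagent: dATP, cytochrome c, and (Z-DEVD)2-Rh110 caspase-3 substrate; Times: 30 min preincubation, 50 min reaction, room temperature; Signal: Rh110 fluorescence, excitation 480 nm, emission 540 nm; Measure: Caspase-3 activity via Apaf-1.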
Rh110 act interf = Rh110 fluorescence interference by putative Apaf-1 activators, confirmation, artefact control for Apaf-1 activator project, biochemical, 20 µM | 980 tested, under 10 active | shares compounds with Apaf1 activ | fluorescence interference (activity change), % at 20 µM, hits read low | quenched caspase reaction, Ex480/Em540;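 active = mean activity change at or below -40% when tested at 20 µM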
Apaf-1 act conf = Apaf-1 activators, single-dose retest, confirmation, biochemical, fluorescence, DEVD-Rh110, 20 µM. 5% of 980 active. activity change, negative = activation, % at 20 µM. shares compounds with Apaf1 activ. reconstituted apoptosome caspase-3 activity; active compounds read low. AID 504617, 2011;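 active = mean activity change at or below -40%, meaning activation of 40% or more, at 20 µM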
Numbers without * were called inactive.

SMILES	Apaf1 activ	others
CCCCn1c(N)c(C(=O)NCc2cccs2)c2nc3ccccc3nc21	85
COc1ccc(Cn2c(N)c(C(=O)NCc3ccco3)c3nc4ccccc4nc32)cc1	67
CC(=O)OCC[N+](C)(C)C	-3
ClC1C(Cl)C(Cl)C(Cl)C(Cl)C1Cl (stereo not drawn)	-2
COc1cc(C(c2c(C)[nH]n(-c3ccccc3)c2=O)c2c(C)[nH]n(-c3ccccc3)c2=O)cc(OC)c1OC	92
CCCCNC(=O)c1c(N)n(Cc2ccc3c(c2)OCO3)c2nc3ccccc3nc12	95
CC(C)OCCCNC(=O)c1c(N)n(CC2CCCO2)c2nc3ccccc3nc12 (stereo not drawn)	94
CCC(C)N1C(=O)NC(=O)C2(Cc3c(ccc4ccccc34)N(C)C2)C1=O (stereo not drawn)	65
COC(=O)c1nc(-c2ccc3c(n2)C(=O)C(N)=C(OC)C3=O)c(N)c(-c2ccc(OC)c(OC)c2O)c1C	89
COCCOC(=O)c1c(N)n(Cc2ccccc2)c2nc3ccccc3nc12	83
COCCCn1c(N)c(C(=O)NCCC(C)C)c2nc3ccccc3nc21	91
CCCCn1c(NC(=O)c2ccco2)c(C(=O)OCC)c2nc3ccccc3nc21	83
CCCCN1C(=N)C(CC)(CC)C(=O)NC1=O	-42*	Rh110 act interf=4;Apaf-1 act conf=8
COc1cc2c(cc1OC)-c1c3c(cc4c1[C@@H](C2)N(C)CC4)OCO3	98
O=[N+]([O-])c1ccc(NC2CCN(Cc3ccccc3)CC2)c2ccncc12	74
CCCCn1c(NS(=O)(=O)c2ccc(C)cc2)c(C(=O)OCC)c2nc3ccccc3nc21	90
O=C1NC(=O)N(c2ccc(Cl)cc2)C(=O)/C1=C/c1coc2ccc(O)cc2c1=O	-41*	Rh110 act interf=0;Apaf-1 act conf=17
COc1cc2c(cc1OC)-c1c(OC)c(OC)cc3c1C(C2)N(C)CC3 (stereo not drawn)	95
O=[N+]([O-])c1ccc(NC2CCCC2)c2ccncc12	42
COCC(C)OC(=O)c1c(N)n(Cc2ccco2)c2nc3ccccc3nc12 (stereo not drawn)	61
c1ccc2c(c1)CSc1ccccc1C2C1=NCCN1 (stereo not drawn)	-228*	Rh110 act interf=12;Apaf-1 act conf=12
CC(C)[C@H]1C(=O)N2CCC[C@H]2[C@]2(O)O[C@](NC(=O)[C@@H]3C=C4c5cccc6[nH]cc(c56)C[C@H]4N(C)C3)(C(C)C)C(=O)N12	95
CCn1nc(/C=C/c2ccccc2)nc2c(=O)n(C)c(=O)nc1-2	99
COC(=O)C(O)(c1c(C)[nH]n(-c2ccccc2)c1=O)C(F)(F)F (stereo not drawn)	79
Cc1cc(/C=C2/C(=O)NC(=O)N(Cc3ccco3)C2=O)c(C)n1-c1ccccc1	-53*	Rh110 act interf=-4;Apaf-1 act conf=14
SMILES	Apaf1 activ	others
COc1cc2c(cc1O)C[C@H]1NCCc3cc4c(c-2c31)OCO4	71
COc1ccc(C(=O)Cn2c(NCCCl)nc3ccccc32)cc1	-331*	Rh110 act interf=2;Apaf-1 act conf=12
Cc1ccc(-n2c(C)nc3ccccc3c2=O)c(C)c1	-76*	Rh110 act interf=8;Apaf-1 act conf=9
CC(C)C[C@H]1C(=O)N2CCCC2[C@]2(O)O[C@](NC(=O)[C@@H]3C=C4c5cccc6[nH]cc(c56)CC4N(C)C3)(C(C)C)C(=O)N12 (stereo partly drawn)	87
Nc1cc2nc3ccccc3nc2cc1N	62
CCCCCn1c(N)c(C(=O)NCc2cccs2)c2nc3ccccc3nc21	70
Clc1ccc(C[n+]2c(-c3ccccc3)cc(-c3ccccc3)cc2-c2ccccc2)cc1	52
CCCCCCn1c(N)c(C(=O)NCCN2CCOCC2)c2nc3ccccc3nc21	52
CCN1/C(=C\C=C\C2=[N+](CC)c3ccccc3C2(C)C)C(C)(C)c2ccccc21	56
O=c1[nH]c2ccccc2n1CCCN1CCC(n2c(=O)[nH]c3cc(Cl)ccc32)CC1	-41*	Rh110 act interf=4;Apaf-1 act conf=4
COC(=O)C(Cc1ccc(N(CCCl)CCCl)cc1)N=Cc1ccccc1O (stereo not drawn)	-63*
NC(N)=N/N=C/c1cn(-c2ccccc2)nc1-c1cccs1	41
Cn1c(=O)[nH]c2nncnc2c1=O	68
Brc1ccc(Oc2ccc(Br)cc2Br)c(Br)c1	-139*	Rh110 act interf=12;Apaf-1 act conf=7
COc1ccccc1CCNCc1cc2c(cc1[N+](=O)[O-])OCO2	-192*	Rh110 act interf=5;Apaf-1 act conf=13
O=C1NC(=O)C(=Cc2ccc(Oc3ccc([N+](=O)[O-])cc3)cc2)C(=O)N1	43
Nc1c(C(=O)NCc2ccco2)c2nc3ccccc3nc2n1Cc1ccc(F)cc1	89
Nc1c(C(=O)NCc2ccco2)c2nc3ccccc3nc2n1CCN1CCOCC1	44
COC(=O)C1=C(c2ccc(OCc3ccccc3)cc2)C[C@@H]2CC[C@H]1N2C(=O)NC1CCN(Cc2ccccc2)CC1	58
CCCNC(=O)c1c(N)n(CC2CCCO2)c2nc3ccccc3nc12 (stereo not drawn)	93
CC(C)OC(=O)c1c(N)n(CC2CCCO2)c2nc3ccccc3nc12 (stereo not drawn)	81
CCC(COC(=O)c1cc(OC)c(OC)c(OC)c1)(c1ccccc1)N(C)C (stereo not drawn)	12
CCOC(=O)c1cc(CC)sc1/N=C/c1c(O)[nH]c(=S)[nH]c1=O	-200*	Rh110 act interf=-133*;Apaf-1 act conf=5
NC(Cc1cc(O)c(O)cc1O)C(=O)O (stereo not drawn)	84
C=CCN1CC[C@]23c4c5ccc(O)c4O[C@H]2C(=O)CC[C@@]3(O)[C@H]1C5	15
O=C1C=Cc2ccccc2C1=O	62
Nc1c(C(=O)NCCCc2ccccc2)c2nc3ccccc3nc2n1Cc1cccs1	84
CCCCOCCCn1c(N)c(C(=O)OCCOC)c2nc3ccccc3nc21	66
CC(C)CCn1c(N)c(C(=O)OCC2CCCO2)c2nc3ccccc3nc21 (stereo not drawn)	41
O=[N+]([O-])c1ccccc1-c1cc(-c2ccccc2)cc(-c2ccccc2)[n+]1Cc1ccccc1Cl	53
